Where only a bound is given, the exact number is not on record here.

One data set deals with T1, 3-oxoacyl-(Acyl-carrier protein) reductase (Plasmodium falciparum (isolate 3D7), UniProt Q8I2S7).
T1 sequence (Q8I2S7 whole entry): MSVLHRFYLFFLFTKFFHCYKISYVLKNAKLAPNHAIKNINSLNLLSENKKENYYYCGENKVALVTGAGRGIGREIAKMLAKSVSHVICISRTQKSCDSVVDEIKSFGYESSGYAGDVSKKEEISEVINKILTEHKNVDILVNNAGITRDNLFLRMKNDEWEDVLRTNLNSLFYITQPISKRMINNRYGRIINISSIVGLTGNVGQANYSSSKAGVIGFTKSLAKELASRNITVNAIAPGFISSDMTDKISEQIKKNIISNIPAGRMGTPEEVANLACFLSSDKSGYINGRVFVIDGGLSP
Put plainly: Inhibition of recombinant Plasmodium falciparum 3D7 FabG using acetoacetyl-CoA as substrate after 10 mins in presence of NADPH.
Conditions: not given
Take `Cc1cc(=O)oc2cc(Oc3ccc(Cl)cc3O)ccc12`: the IC50 (usually the point on the concentration scale where inhibition reaches its midpoint) was more than 100 µM.

`CCc1cc(=O)oc2cc(Oc3ccc(Cl)cc3O)ccc12`: the IC50 is more than 100 µM.

For the compound `O=c1oc2ccccc2cc1Oc1ccc(Cl)cc1O`, the IC50 is more than 100 µM.

As to `O=c1oc2ccc(O)cc2cc1Oc1ccc(Cl)cc1O`, the IC50 was more than 100 µM.

For `O=c1oc2cc(O)ccc2cc1Oc1ccc(Cl)cc1O`, the IC50 was found to be 99 µM.

On to `O=c1oc2cc(O)cc(O)c2cc1Oc1ccc(Cl)cc1O`, for which the IC50 was more than 100 µM.

For the compound `Cc1c(Oc2ccc(Cl)cc2O)c(=O)oc2ccccc12`, the IC50 is more than 100 µM.

Regarding `Cc1c(Oc2ccc(Cl)cc2O)c(=O)oc2cc(O)ccc12`, the IC50 is more than 100 µM.

Consider `O=c1oc2cc(O)ccc2cc1-c1ccc(Oc2ccc(Cl)cc2O)cc1`, for which the IC50 was more than 100 µM.

Another data set relates to L6. Put plainly: Cytotoxicity against rat L6 cells assessed as growth inhibition after 72 hrs by fluorometric analysis. The data set is classed as cell-based. Particulars: L6, 72 h. A digest of the protocol: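 Mammalian L6 cell growth inhibition; IC50 taken as the average of at least two independent assays, each run in duplicate.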
On to `O=c1ccc2cc(Oc3ccc(Cl)cc3O)ccc2o1`, for which the 50% inhibitory concentration (IC50) was found to be 96.2 µM.

On to `Cc1cc(=O)oc2ccc(Oc3ccc(Cl)cc3O)cc12`, for which the IC50 was determined as 35.5 µM.

For the compound `CCc1cc(=O)oc2ccc(Oc3ccc(Cl)cc3O)cc12`, the IC50 worked out at 142 µM.

Regarding `O=c1ccc2ccc(Oc3ccc(Cl)cc3O)cc2o1`, the 50% inhibitory concentration (IC50) is 188 µM.

`Cc1cc(=O)oc2cc(Oc3ccc(Cl)cc3O)ccc12`: the IC50 turned out to be 85.9 µM.

As for `CCc1cc(=O)oc2cc(Oc3ccc(Cl)cc3O)ccc12`, the IC50 was found to be 84.8 µM.

Take `O=c1oc2ccccc2cc1Oc1ccc(Cl)cc1O`: the IC50 came to 108 µM.

As to `O=c1oc2ccc(O)cc2cc1Oc1ccc(Cl)cc1O`, the half-inhibitory concentration (IC50) came to 134 µM.

Consider `O=c1oc2cc(O)ccc2cc1Oc1ccc(Cl)cc1O`, for which the IC50 came out at 144 µM.

Regarding `O=c1oc2cc(O)cc(O)c2cc1Oc1ccc(Cl)cc1O`, the 50% inhibitory concentration (IC50) came to 128 µM.

On to `Cc1c(Oc2ccc(Cl)cc2O)c(=O)oc2ccccc12`, for which the IC50 stood at 51.5 µM.

With `Cc1c(Oc2ccc(Cl)cc2O)c(=O)oc2cc(O)ccc12`, the IC50 turned out to be 96.3 µM.

`O=c1oc2cc(O)ccc2cc1-c1ccc(Oc2ccc(Cl)cc2O)cc1`: the IC50 was 41 µM.

On to `COc1cc([C@@H]2c3cc4c(cc3[C@H](O)[C@H]3COC(=O)[C@H]23)OCO4)cc(OC)c1OC` [PODOFILOX], for which the IC50 worked out at 0.006 µM.

The next data set concerns Plasmodium falciparum. Nature of the data set: Antiplasmodial activity against asexual blood stage form of Plasmodium falciparum assessed as growth inhibition after 72 hrs by [3H]-hypoxanthine incorporation assay. The data set is classed as functional, organism-based.
Conditions: not given
A digest of the protocol:
(§1)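 Tested against the chloroquine- and pyrimethamine-resistant K1 strain, with chloroquine as the standard drug. Growth was read by [3H]hypoxanthine incorporation. IC50 was taken from graphically plotted dose–response curves and averaged over at least two independent assays run in duplicate.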
For `Oc1cc(Cl)ccc1Oc1ccc(Cl)cc1Cl` [TRICLOSAN], the IC50 amounted to 1 µM.

In a further data set the target is T2, Fatty acid synthase (Plasmodium falciparum, UniProt Q965D7).
T2 sequence (Q965D7 whole entry): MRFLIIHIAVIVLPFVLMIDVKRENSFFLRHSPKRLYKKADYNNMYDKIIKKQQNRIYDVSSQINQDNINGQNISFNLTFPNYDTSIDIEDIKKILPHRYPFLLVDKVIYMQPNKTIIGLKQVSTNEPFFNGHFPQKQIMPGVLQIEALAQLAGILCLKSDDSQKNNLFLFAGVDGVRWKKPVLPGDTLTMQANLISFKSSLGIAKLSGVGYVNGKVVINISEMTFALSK
Put plainly: Inhibition of recombinant Plasmodium falciparum FabZ using crotonoyl-CoA as substrate after 10 mins.
Conditions: not given
Summed up: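 Recombinant enzymes PfFabG and PfFabZ were used. IC50 is the concentration giving 50% inhibition, reported as the mean of three independent experiments.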
With `Cc1cc(=O)oc2cc(Oc3ccc(Cl)cc3O)ccc12`, the IC50 is more than 100 µM.

Take `CCc1cc(=O)oc2cc(Oc3ccc(Cl)cc3O)ccc12`: the IC50 was more than 100 µM.

`O=c1oc2ccccc2cc1Oc1ccc(Cl)cc1O`: the IC50 is more than 100 µM.

Consider `O=c1oc2ccc(O)cc2cc1Oc1ccc(Cl)cc1O`, for which the IC50 was more than 100 µM.

In the case of `O=c1oc2cc(O)ccc2cc1Oc1ccc(Cl)cc1O`, the IC50 amounted to 16.3 µM.

Consider `O=c1oc2cc(O)cc(O)c2cc1Oc1ccc(Cl)cc1O`, for which the IC50 worked out at 90 µM.

As for `Cc1c(Oc2ccc(Cl)cc2O)c(=O)oc2ccccc12`, the IC50 was 13 µM.

For the compound `Cc1c(Oc2ccc(Cl)cc2O)c(=O)oc2cc(O)ccc12`, the IC50 came out at 28 µM.

For the compound `O=c1oc2cc(O)ccc2cc1-c1ccc(Oc2ccc(Cl)cc2O)cc1`, the IC50 turned out to be 10 µM.

With `O=C(O[C@@H]1Cc2c(O)cc(O)cc2O[C@@H]1c1cc(O)c(O)c(O)c1)c1cc(O)c(O)c(O)c1` [EPIGALOCATECHIN GALLATE], the IC50 worked out at 0.03 µM.

Test system in a further data set: not listed separately
Put plainly: Selectivity index, ratio of IC50 for rat L6 cells to IC50 for chloroquine/pyrimethamine-resistant Plasmodium falciparum K1. The data set is classed as toxicity, cell-based. Particulars: rat L6 cells (cytotoxicity) versus Plasmodium falciparum K1, read-out: Ratio IC50. Summed up: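 Ratio of the rat L6 cell growth-inhibition IC50 to the P. falciparum K1 IC50, calculated per WHO/TDR guidelines. Each cell IC50 is the average of at least two independent assays run in duplicate.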
For `O=c1ccc2cc(Oc3ccc(Cl)cc3O)ccc2o1`, the selectivity ratio came out at 9.

Take `Cc1cc(=O)oc2ccc(Oc3ccc(Cl)cc3O)cc12`: the selectivity ratio was found to be 2.2.

For the compound `CCc1cc(=O)oc2ccc(Oc3ccc(Cl)cc3O)cc12`, the selectivity ratio was found to be 25.6.

Take `O=c1ccc2ccc(Oc3ccc(Cl)cc3O)cc2o1`: the selectivity ratio was 20.1.

As to `Cc1cc(=O)oc2cc(Oc3ccc(Cl)cc3O)ccc12`, the selectivity ratio was determined as 9.

For the compound `CCc1cc(=O)oc2cc(Oc3ccc(Cl)cc3O)ccc12`, the selectivity ratio turned out to be 14.9.

For the compound `O=c1oc2ccccc2cc1Oc1ccc(Cl)cc1O`, the selectivity ratio came to 7.2.

`O=c1oc2cc(O)ccc2cc1-c1ccc(Oc2ccc(Cl)cc2O)cc1`: the selectivity ratio was 5.1.

The test system of a further data set is Plasmodium falciparum. Nature of the data set: Antiplasmodial activity against chloroquine/pyrimethamine-resistant Plasmodium falciparum K1 assessed as growth inhibition after […] by [3H]-hypoxanthine incorporation assay.
Conditions: not given
The data set is classed as functional, organism-based. Summed up: as §1
As to `O=c1ccc2cc(Oc3ccc(Cl)cc3O)ccc2o1`, the IC50 amounted to 10.7 µM.

On to `Cc1cc(=O)oc2ccc(Oc3ccc(Cl)cc3O)cc12`, for which the IC50 was 15.6 µM.

In the case of `CCc1cc(=O)oc2ccc(Oc3ccc(Cl)cc3O)cc12`, the IC50 stood at 5.6 µM.

As for `O=c1ccc2ccc(Oc3ccc(Cl)cc3O)cc2o1`, the IC50 came to 9.3 µM.

In the case of `Cc1cc(=O)oc2cc(Oc3ccc(Cl)cc3O)ccc12`, the IC50 was determined as 9.5 µM.

`CCc1cc(=O)oc2cc(Oc3ccc(Cl)cc3O)ccc12`: the IC50 amounted to 5.7 µM.

In the case of `O=c1oc2ccccc2cc1Oc1ccc(Cl)cc1O`, the IC50 is 15 µM.

For `O=c1oc2ccc(O)cc2cc1Oc1ccc(Cl)cc1O`, the IC50 is more than 15 µM.

Regarding `O=c1oc2cc(O)ccc2cc1Oc1ccc(Cl)cc1O`, the IC50 was more than 15 µM.

For the compound `O=c1oc2cc(O)cc(O)c2cc1Oc1ccc(Cl)cc1O`, the IC50 is more than 15 µM.

Consider `Cc1c(Oc2ccc(Cl)cc2O)c(=O)oc2ccccc12`, for which the IC50 was more than 15 µM.

In the case of `Cc1c(Oc2ccc(Cl)cc2O)c(=O)oc2cc(O)ccc12`, the IC50 is more than 15 µM.

Turning to `O=c1oc2cc(O)ccc2cc1-c1ccc(Oc2ccc(Cl)cc2O)cc1`, the IC50 came out at 8 µM.

With `Oc1cc(Cl)ccc1Oc1ccc(Cl)cc1Cl` [TRICLOSAN], the IC50 was determined as 1.51 µM.

Test system in a further data set: not listed separately
Put plainly: Inhibition of recombinant Plasmodium falciparum FabI using crotonoyl-CoA as substrate assessed as consumption of NADH after 10 mins.
Conditions: not given
A digest of the protocol:
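Recombinant PfFabI inhibition was followed spectrophotometrically. IC50 is the concentration giving 50% inhibition, reported as the mean of three independent experiments.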
Regarding `O=c1ccc2cc(Oc3ccc(Cl)cc3O)ccc2o1`, the IC50 was 0.63 µM.

With `Cc1cc(=O)oc2ccc(Oc3ccc(Cl)cc3O)cc12`, the IC50 is 14.2 µM.

In the case of `CCc1cc(=O)oc2ccc(Oc3ccc(Cl)cc3O)cc12`, the IC50 turned out to be 11 µM.

`O=c1ccc2ccc(Oc3ccc(Cl)cc3O)cc2o1`: the IC50 is 2.7 µM.

With `Cc1cc(=O)oc2cc(Oc3ccc(Cl)cc3O)ccc12`, the IC50 came out at 0.25 µM.

For the compound `CCc1cc(=O)oc2cc(Oc3ccc(Cl)cc3O)ccc12`, the IC50 came to 0.27 µM.

As for `O=c1oc2ccccc2cc1Oc1ccc(Cl)cc1O`, the IC50 came out at 5.5 µM.

As to `O=c1oc2ccc(O)cc2cc1Oc1ccc(Cl)cc1O`, the IC50 amounted to 14 µM.

For the compound `O=c1oc2cc(O)ccc2cc1Oc1ccc(Cl)cc1O`, the IC50 came out at 6 µM.

For `O=c1oc2cc(O)cc(O)c2cc1Oc1ccc(Cl)cc1O`, the IC50 came out at 44 µM.

As for `Cc1c(Oc2ccc(Cl)cc2O)c(=O)oc2ccccc12`, the IC50 worked out at 12 µM.

Regarding `Cc1c(Oc2ccc(Cl)cc2O)c(=O)oc2cc(O)ccc12`, the IC50 worked out at 15 µM.

Consider `O=c1oc2cc(O)ccc2cc1-c1ccc(Oc2ccc(Cl)cc2O)cc1`, for which the IC50 is 0.45 µM.

`Oc1cc(Cl)ccc1Oc1ccc(Cl)cc1Cl` [TRICLOSAN]: the IC50 was 0.05 µM.

Test system in a further data set: not listed separately
Nature of the data set: Inhibition of Plasmodium falciparum FabI using crotonoyl-CoA as substrate by UV-Vis spectrophotometric analysis in presence of NADH.
Conditions: not given
Summed up: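 Recombinant PfFabI enzyme, spectrophotometric read-out; IC50 (concentration giving 50% inhibition) reported as the mean of three independent experiments.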
Take `Oc1cc(Cl)ccc1Oc1ccc(Cl)cc1Cl` [TRICLOSAN]: the IC50 came to 0.05 µM.

Values taken from ChEMBL document CHEMBL2424603, “Design, synthesis, and biological and crystallographic evaluation of novel inhibitors of Plasmodium falciparum enoyl-ACP-reductase (PfFabI)” (J Med Chem, 2013).
